Screening data deposited in PubChem BioAssay by several laboratories.
The list is not random: actives were taken first. Their share in the collection is about 2.1%.
MT stabilizer – microtubule stabilization, imaging screen; HeLa tubulin immunostaining HCS, 24 h; share of cells brighter than vehicle mean+2SD; % tubulin-high responders, % at 10 µM; 200,000 tested, 0.83% active; AID 2205;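 active means plate Z-score above 3 for both tubulin-high and condensed-nucleus cell shares, with cell loss under 80%, at 10 µM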;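 further: anti alpha tubulin signal scored within the nucleus-defined area of each cell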
KLF5 inhibitor – suppresses KLF5 promoter-driven expression | AID 1700 | inhibition, % at 5 µM | 290,000 tested, 0.23% active | DLD-1 KLF5 promoter-luciferase reporter, luminescence;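 active means inhibition above a per-plate limit of that plate's mean compound inhibition plus 3 SD, cut at about 60% in these data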;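 further: higher means less KLF5 promoter-driven luciferase light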
bCat nuc transl – modulators of beta-catenin nuclear translocation; 190,000 tested, 0.3% active; nuclear translocation activity, % at 5 µM; HeLa beta-catenin nuclear translocation, immunofluorescence imaging; AID 1665;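 active means nuclear translocation activity above 50% at 5 µM, with a well cell count of 50 or more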;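 further: per-cell ratio of nuclear to cytoplasmic median beta-catenin stain intensity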
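Read-out: Nuclear/cytoplasmic beta-catenin signal ratio, % activation | Assay system: Human HeLa cell line | Times: 24 h compound exposure at 37°C, 5% CO2 | Signal: Fluorescence imaging of beta-catenin antibody stain plus DAPI | Dosing: 5 µM primary, 0.02–20 µM confirmation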
BaF3 parental – reduces parental Ba/F3 cell viability, JAK2V617F counter-screen. CellTiter-Glo ATP luminescence. inhibition, % at 5.6 µM. 220,000 tested, 1.1% active;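 active means inhibition above a per-campaign cutoff, the mean inhibition of all tested compounds plus 3 SD, cut at about 27% in these data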
IEC-6 tox – kills IEC-6 intestinal cells in KLF5 counter-screen. IEC-6 cytotoxicity, luminescence viability. inhibition, % at 5 µM. 290,000 tested, 0.78% active; in the data active means inhibition above about 22%
Ba/F3 V617F tox – loss of viability in JAK2V617F-driven Ba/F3 cells. AID 1446. Ba/F3 EpoR-JAK2V617F viability, ATP luminescence. inhibition, % at 5.6 µM. 220,000 tested, 1.1% active;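 active means inhibition above the campaign mean plus 3 SD over all tested compounds, cut at about 24% in these data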;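 further: cytokine-independent growth of Ba/F3 cells driven by EpoR plus mutant JAK2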
Of the large screens only hits and unclear results are named; the others gave an inactive call.

Cn1cccc1/C=N/NC(=O)c1cc2ccccc2cc1O	none (no result: MT stabilizer, bCat nuc transl, BaF3 parental, Ba/F3 V617F tox)
Cc1sc(NC(=S)NC(=O)c2ccco2)c(C(N)=O)c1C	none
Cc1ccccc1N1C(N)=NC(N)=NC1(C)C	BaF3 parental 57, Ba/F3 V617F tox 56
O=[N+]([O-])c1cccc(-c2noc(COc3ccccc3)n2)c1	none
O=C(COc1c(Br)cc(Br)c2cccnc12)Nc1ccccc1F	none
O=C(NC(Cc1ccccc1)C(=O)O)/C(=C/c1ccc(Cl)cc1)NC(=O)c1ccccc1 (configuration not stated)	BaF3 parental 37
COc1ccc(Nc2ncnc3ccccc23)c(OC)c1	none
Cc1ccc(Nc2c(N)c(=O)oc3ccccc23)cc1	MT stabilizer 29.7
COc1ccc(-c2nc(C(N)=O)c3[nH]c(=O)n(-c4cccc(Cl)c4)c3n2)cc1OC	none (no result: bCat nuc transl)
O=C1NN=C(c2ccc(Br)cc2)CC1c1ccc(Cl)cc1 (configuration not stated)	none
O=C(C[n+]1cc(-c2ccc(Cl)cc2)n2c1CCCCC2)c1ccccc1	BaF3 parental 43, Ba/F3 V617F tox 28 (no result: MT stabilizer)
COCCNC(=O)c1cc(-c2ccccc2OC)on1	MT stabilizer 31
OCCC1CN(Cc2cccn2-c2ncccn2)CCN1CCc1ccccc1 (configuration not stated)	none
CCOc1ccc(C2CC(=O)NC3=C2C(=O)CCC3)cc1 (configuration not stated)	none
CC(/C=N/NC(=O)c1cc(-c2ccccc2)nc2ccccc12)=C\c1ccco1	bCat nuc transl 155
CCCCSc1nnc(-c2ccc(C)cc2)n1C	BaF3 parental 35.2, Ba/F3 V617F tox 30.5
Cc1cccc(C)c1N(C(=O)c1ccco1)C(C(=O)NC1CCCC1)c1ccncc1 (configuration not stated)	none (no result: MT stabilizer, bCat nuc transl, BaF3 parental, Ba/F3 V617F tox)
O=C(N/N=C/c1cccs1)c1cc(-c2ccc3ccccc3c2)n[nH]1	none
CC(NC(=O)CN(C)Cc1nc2ccccc2c(=O)[nH]1)c1ccccc1 (configuration not stated)	none (no result: bCat nuc transl)
CC(C)C(NC(=O)c1ccc(Cl)cc1)C(=O)NCC1CCCO1 (configuration not stated)	none (no result: MT stabilizer, bCat nuc transl, BaF3 parental, Ba/F3 V617F tox)
CCOC(=O)c1c(S(=O)(=O)NCCCc2ccco2)c(C)n(C)c1C	none (no result: MT stabilizer, bCat nuc transl, BaF3 parental, Ba/F3 V617F tox)
Cc1ccccc1C(=O)NC(CC(C)C)C(=O)Nc1ccc(S(N)(=O)=O)cc1 (configuration not stated)	none
CCc1ccc(/C=N/NC(=O)c2cc(C3CC3)nc3ccc(Br)cc23)s1	MT stabilizer 20
O=C(NCc1ccccc1)c1cccc(COc2ccc3c(c2)CCC3)c1	none
CC(C)N(Cc1cc2ccccc2[nH]c1=O)C(=O)C1CCCCC1	BaF3 parental 27.5
COc1ccc(-c2nc(NC(=O)c3n[nH]c(=O)c4ccccc34)sc2C)cc1	IEC-6 tox 22 (no result: bCat nuc transl)
O=c1oc2ccc(Cl)cc2nc1/C=C(\O)c1cccs1	BaF3 parental 38, Ba/F3 V617F tox 36 (no result: MT stabilizer)
Cc1cc(C)n(-c2nc(Nc3ccccc3C(F)(F)F)nc(-n3nc(C)cc3C)n2)n1	IEC-6 tox 39
O=C(Cn1nnc(-c2ccc(Cl)cc2)n1)NC1CC2CCC1C2 (configuration not stated)	BaF3 parental 94
COc1ccc(N2CCN(c3oc(Cc4ccccc4)nc3C#N)CC2)cc1	MT stabilizer 29
COc1ccc(CN2CCNC(=O)C2CC(=O)NC2CCOCC2)c(F)c1 (configuration not stated)	none (no result: MT stabilizer, bCat nuc transl, BaF3 parental, Ba/F3 V617F tox)
O=C(C[n+]1cc(-c2ccc(Br)cc2)n2c1CCCCC2)c1ccccc1	BaF3 parental 49, Ba/F3 V617F tox 38
COc1ccc(C2C=C(c3ccc(Br)s3)Nc3ncnn32)cc1OC (configuration not stated)	MT stabilizer 29.2, bCat nuc transl 57.9
Cc1nn(CC(=O)Nc2ccc(Cl)cn2)c(C)c1[N+](=O)[O-]	BaF3 parental 43 (no result: bCat nuc transl)
CCCC(=O)N1c2ccccc2C(=C2SC(C(=O)OC)=C(C(=O)OC)S2)C(=S)C1(C)C	MT stabilizer 42
COc1ccc(Cl)cc1S(=O)(=O)n1c([N+](=O)[O-])cnc1C	none (no result: MT stabilizer, bCat nuc transl, BaF3 parental, Ba/F3 V617F tox)
CCCCn1nc(C(=O)Nc2cc(S(=O)(=O)N(C)C)ccc2C)c2ccccc2c1=O	none (no result: MT stabilizer)
COc1ccccc1-c1cc(C(=O)Nc2cc(C)nn2-c2ccccc2)no1	MT stabilizer 47
